Published values from different studies.
Lines come from different studies, so protocols differ.
Target: Receptor-interacting serine/threonine-protein kinase 2 (RIPK2, Homo sapiens, UniProt O43353)

assay	setting	remaining binding [%]	Structure (SMILES)
binding	1 µM	100	Cc1cnn2ncc(-c3ccnc(N(C)C)n3)c2c1
binding, competition with immobilised ligand	1 µM	100	COc1cnc(Nc2cccc(S(N)(=O)=O)c2)nc1N1CCN(c2ccccc2)C(=O)C1
binding, competition with immobilised ligand	1 µM	81	Cc1cnc(Nc2ccc(C(=O)N3CCC(N4CCCC4)CC3)cc2)nc1-c1cc2ccccc2s1
cell-free assay, competition with immobilised ligand	1 µM	53	Nc1cnc(N2CCc3cc(S(=O)(=O)Nc4c(F)cc(Cl)cc4F)cc(N4CCCC4=O)c32)nc1
binding	1 µM	95	C[C@H]1CCN(c2nccc(-c3cnn4ncccc34)n2)C1
cell-free assay, competition with immobilised ligand	1 µM	100	CN(C)C(=O)Cn1cc(-c2nc(C3(c4ccc(-c5cnc(N)nc5)cc4)CC3)no2)cn1
cell-free assay, competition with immobilised ligand	5 µM	100	COc1ncc2cc3ccccc3nc2c1C#N
cell-free assay, competition with immobilised ligand	1 µM	100	O=C(NCc1ncc(C(F)(F)F)cc1Cl)c1ccc2c(c1)C1(CCS(=O)(=O)CC1)[C@H](C1CC1)N2S(=O)(=O)c1ccc(F)cc1
binding, competition with immobilised ligand	1 µM	53	O=C(Nc1c[nH]nc1C(=O)NC1CCNCC1)c1cc(F)cc(F)c1
binding	1 µM	100	CN(C)c1ncc(F)c(-c2cnn3ncccc23)n1
cell-free assay, competition with immobilised ligand	1 µM	98.7	CC(=O)C1=C(C)N(c2cccc(C(F)(F)F)c2)C(=O)N[C@@H]1c1ccc(C#N)nc1
binding	1 µM	89	CN(CCCC(F)(F)F)c1nccc(-c2cnn3ncccc23)n1
binding, competition with immobilised ligand	1 µM	100	CNC(=O)[C@@H]1CC[C@@H](n2c(-c3ccc4cnccc4c3)nc3ccc(C(=O)NCc4cccc(C(N)=O)c4)cc32)C1
binding	1 µM	100	COc1ccnn2ncc(-c3ccnc(N(C)C)n3)c12
cell-free assay, competition with immobilised ligand	1 µM	56	CN(C(=O)c1ccccc1)c1cc(N(C)c2ccc3c(c2)CCc2ccc(C(=O)NCCN4CCOCC4)cc2C3=O)ccc1F
binding, competition with immobilised ligand	1 µM	89	O=C(c1ccc(Nc2ncc(Cl)c(-c3ccc(Cl)s3)n2)cc1)N1CCC(N2CCCC2)CC1
binding	1 µM	78	c1cnn2ncc(-c3ccnc(N4CCC45COC5)n3)c2c1
cell-free assay, competition with immobilised ligand	1 µM	100	O=C1NC(c2ccccn2)Sc2ccccc21 (stereo not shown)
binding	1 µM	95	N[C@@H]1CCN(c2nccc(-c3cnn4ncccc34)n2)C1
binding, competition with immobilised ligand	0.1 µM	100	C[C@@H](c1ccc(-n2cnc3c(N)ncnc32)cc1)N1CCc2nn(C)c(Cc3ccccc3)c2C1=O
cell-free assay, competition with immobilised ligand	1 µM	92	CN([C@@H]1CCc2c(CC(=O)O)c3ccccc3n2C1)S(=O)(=O)c1ccc(F)cc1
binding, competition with immobilised ligand	1 µM	80	O=C(NCCCN1CCOCC1)c1ccc(Nc2nccc(-c3cc4ccccc4s3)n2)cc1
